Experimental data from ChEMBL document CHEMBL3393024, “Multidrug resistance-reversal effects of resin glycosides from Dichondra repens” (Bioorg Med Chem Lett, 2015).

Assays:
[1] = Resistance factor, ratio of vincristine IC50 to vincristine IC50 in presence of compound for human KB/VCR cells; type: functional
Outline: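 Vincristine was serially diluted from 0.125 to 1 µM and tested with or without 25 µM test sample. Resistance factor is the vincristine IC50 alone divided by the vincristine IC50 with sample.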

[2] = Cytotoxicity against human KB/VCR cells at 25 uM after 72 hrs by SRB method; type: functional
Outline: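 Test sample was given alone at 25 µM, and cytotoxicity was expressed as percent inhibition ratio.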

[3] = Cytotoxicity against human KB/VCR cells at 10 uM after 72 hrs by SRB method; type: functional
[4] = Cytotoxicity against human KB/VCR cells after 72 hrs by SRB method; type: functional, cell-based

CCCCC[C@@H](CCCCCCCCCC(=O)O)O[C@@H]1O[C@H](CO[C@@H]2O[C@@H](C)[C@H](O)[C@@H](O)[C@H]2OC(=O)[C@H](C)[C@@H](C)O)[C@@H](O)[C@H](O)[C@H]1O[C@@H]1O[C@H](CO)[C@@H](O[C@@H]2O[C@@H](C)[C@H](O)[C@@H](OC(=O)[C@H](C)[C@@H](C)O)[C@H]2O)[C@H](O)[C@H]1O
Ratio IC50 [1]: 1.19
inhibition at 25 µM [2]: 2.52%

CCCCC[C@H](O)CCCCCCCC(=O)O[C@H]1[C@H](O[C@H]2C(O)O[C@H](COC(C)=O)[C@@H](O)[C@@H]2O)O[C@@H](C)[C@@H](OC(=O)[C@H](C)[C@@H](C)O)[C@H]1O[C@@H]1O[C@@H](C)[C@H](O)[C@@H](O)[C@H]1O (some centres not stated)
Ratio IC50 [1]: 1.36
inhibition at 25 µM [2]: 0.85%

CCCCC[C@H](O)CCCCCCCCCC(=O)O[C@H]1[C@H](O[C@H]2C(O)O[C@H](CO)[C@@H](O)[C@@H]2O)O[C@@H](C)[C@H](OC(=O)[C@H](C)[C@@H](C)O)[C@H]1O[C@@H]1O[C@@H](C)[C@H](O)[C@@H](O)[C@H]1O (some centres not stated)
Ratio IC50 [1]: 1.78
inhibition at 25 µM [2]: 1.35%

CCCCC[C@@H](CCCCCCC[C@H](O)CC(=O)O)O[C@@H]1O[C@H](CO[C@@H]2O[C@@H](C)[C@H](O)[C@@H](O)[C@H]2OC(=O)[C@H](C)[C@@H](C)O)[C@@H](O)[C@H](O)[C@H]1O[C@@H]1O[C@H](CO)[C@@H](O[C@@H]2O[C@@H](C)[C@H](O)[C@@H](OC(=O)[C@H](C)[C@@H](C)O)[C@H]2O)[C@H](O)[C@H]1O
Ratio IC50 [1]: 1.32
inhibition at 25 µM [2]: 0.83%

COc1ccc(CCN(C)CCCC(C#N)(c2ccc(OC)c(OC)c2)C(C)C)cc1OC (configuration not stated)
inhibition at 10 µM [3]: 0.45%

CCC[C@H](O)CCCCCCCCCC(=O)O[C@H]1[C@H](O[C@H]2C(O)O[C@H](CO)[C@@H](O)[C@@H]2O)O[C@@H](C)[C@@H](OC(=O)[C@H](C)[C@@H](C)O)[C@H]1O[C@@H]1O[C@@H](C)[C@H](O)[C@@H](O)[C@H]1O (some centres not stated)
Ratio IC50 [1]: 1.03
inhibition at 25 µM [2]: 1.64%

CC[C@]1(O)C[C@H]2CN(CCc3c([nH]c4ccccc34)[C@@](C(=O)OC)(c3cc4c(cc3OC)N(C=O)[C@H]3[C@@](O)(C(=O)OC)[C@H](OC(C)=O)[C@]5(CC)C=CCN6CC[C@]43[C@@H]65)C2)C1 [VINCRISTINE]
IC50 [4]: 570 nM
